We go through 1 compound from ChEMBL document CHEMBL1255376, “Comparative surveillance study of telavancin activity against recently collected gram-positive clinical isolates from across the United States” (2008).

What all share (assay type): functional
Assay [1] has as its system Enterococcus faecalis. As to the kind of experiment: Antibacterial activity against vancomycin-resistant and teichoplanin-susceptible Enterococcus faecalis clinical isolate by broth microdilution method. The method, boiled down: (§1)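 MICs by CLSI broth microdilution in frozen trays pre-loaded with serial dilutions of each agent. Quality-control strains run in parallel: E. faecalis ATCC 29212 and ATCC 51299, S. aureus ATCC 29213, S. pneumoniae ATCC 49619. Comparator susceptibility categories follow CLSI breakpoints. Methicillin resistance in staphylococci assigned from the oxacillin MIC.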
On the technique in general: Broth dilution looks for growth in wells or tubes with falling amounts of substance.

Assay [2] deals with Enterococcus faecalis. The assay can be described thus: Antibacterial activity against vancomycin-susceptible Enterococcus faecalis clinical isolate by broth microdilution method. The method, boiled down: as §1
The subject of assay [3] is Enterococcus faecium. As to the kind of experiment: Antibacterial activity against vancomycin-resistant and teichoplanin-susceptible Enterococcus faecium clinical isolate by broth microdilution method. The method, boiled down:
as §1

For assay [4], the system named is Enterococcus faecium. As to the kind of experiment: Antibacterial activity against vancomycin-susceptible Enterococcus faecium clinical isolate by broth microdilution method. The method, boiled down: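 MIC by CLSI broth microdilution in frozen microtiter trays holding serial dilutions of each agent, prepared from standard laboratory powders. E. faecalis ATCC 29212 and ATCC 51299, S. aureus ATCC 29213 and S. pneumoniae ATCC 49619 run in parallel as quality-control strains. Comparator susceptibility interpreted with CLSI breakpoints.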

Assay [5] has as its system Enterococcus faecium. The assay can be described thus: Antibacterial activity against vancomycin- and teichoplanin-nonsusceptible Enterococcus faecium clinical isolate by broth microdilution method. The method, boiled down:
as §1

The subject of assay [6] is Enterococcus faecalis. As to the kind of experiment: Antibacterial activity against vancomycin- and teichoplanin-nonsusceptible Enterococcus faecalis clinical isolate by broth microdilution method. Summed up:
as §1

Converted amounts (≈) assume the structure as drawn. A value given as a limit tells only on which side of the number the result lay.

As a reminder, the MIC is the smallest concentration in the dilution series that meets the test's criterion for growth inhibition. Low values mean greater potency, high ones weaker potency. As usually defined, the MIC50 is the lowest concentration that inhibits either 50% of growth or 50% of the strains tested, depending on the study. In general, MIC90 refers to the lowest concentration that inhibits either 90% of growth or 90% of the strains tested, depending on the study. In the assay on Enterococcus faecalis [1], `CC1(C)S[C@@H]2[C@H](NC(=O)[C@H](N)c3ccccc3)C(=O)N2[C@H]1C(=O)O` [AMPICILLIN] registered an MIC of 0.5 µg/mL (≈ 1.43 µM). In addition, the MIC50 against Enterococcus faecalis [2] was 1 µg/mL (≈ 2.86 µM); in the assay on Enterococcus faecium [3] it was 128 µg/mL (≈ 366 µM); with Enterococcus faecium [4], 128 µg/mL (≈ 366 µM); with Enterococcus faecium [5], 128 µg/mL (≈ 366 µM); in the assay with Enterococcus faecalis [6], 1 µg/mL (≈ 2.86 µM). Also, the MIC90 against Enterococcus faecalis [2] was 1 µg/mL (≈ 2.86 µM); in the assay with Enterococcus faecium [4], above 128 µg/mL; in the assay on Enterococcus faecium [5], above 128 µg/mL; in the assay on Enterococcus faecalis [6], 2 µg/mL (≈ 5.72 µM).
